Several values for one entry are separate records, joined by “and”; a condition that tells them apart may be missing. Identical values can stand only once.
Test system: Fibroblast
Assay: Multiplex assay against human fibroblast
Type: toxicity, cell-based
Summary of the method: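 Per cents of healthy-nucleus cells form the tubulin, mitochondrial-mass and membrane-permeability phenotype values. Live cells were stained at seeding with Hoechst33342, BioTracker Green Microtubule Cytoskeleton Dye, MitoTracker Red and Annexin V Alexa Fluor 680. After compound addition they were imaged on a CQ1 microscope at 37°C and 5% CO2, and CellPathfinder machine-learning gating split them into Hoechst high-intensity objects or normal cells, normal cells into healthy, pyknosed or fragmented nuclei, and pyknosed cells into mitotic or apoptotic.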

[1] = 12 h, 1 µM, compound concentration 1 uM, replicate 1
[2] = 12 h, 1 µM, compound concentration 1 uM, replicate 2
[3] = 12 h, 10 µM, compound concentration 10 uM, replicate 1
[4] = 12 h, 10 µM, compound concentration 10 uM, replicate 2
[5] = 24 h, 1 µM, compound concentration 1 uM, replicate 1
[6] = 24 h, 1 µM, compound concentration 1 uM, replicate 2
[7] = 24 h, 10 µM, compound concentration 10 uM, replicate 1
[8] = 24 h, 10 µM, compound concentration 10 uM, replicate 2

SMILES: CNC(=O)c1ccc(Nc2ncc(C(F)(F)F)c(NCc3nccnc3N(C)S(C)(=O)=O)n2)cc1 [DEFACTINIB]
- Population Apoptotic (%) [1]: 66% and 80%
- Population Fragmented Nuclei (%) [1]: 31% and 21%
- Population Healthy Nuclei (%) [1]: 51% and 60%
- Population Hoechst High Intensity Objects (%) [1]: 12% and 14%
- Population Membrane Permeable-Phenotype (%) [1]: 8% and 23%
- Population Mitochondria Different-Phenotype (%) [1]: 2% and 4%
- Population Mitotic Cells (%) [1]: 33% and 20%
- Population Normal (%) [1]: 87% and 85%
- Population Pyknosed Nuclei (%) [1]: 17%
- Total Cell Count [1]: 217 and 234
- Population Apoptotic (%) [2]: 25% and 42%
- Population Fragmented Nuclei (%) [2]: 60% and 57%
- Population Healthy Nuclei (%) [2]: 32% and 27%
- Population Hoechst High Intensity Objects (%) [2]: 22% and 35%
- Population Membrane Permeable-Phenotype (%) [2]: 0% and 7%
- Population Mitochondria Different-Phenotype (%) [2]: 15% and 23%
- Population Mitotic Cells (%) [2]: 75% and 57%
- Population Normal (%) [2]: 77% and 64%
- Population Pyknosed Nuclei (%) [2]: 6% and 14%
- Population Tubulin-Different-Phenotype (%) [2]: 20% and 38%
- Total Cell Count [2]: 79 and 73
- Population Apoptotic (%) [3]: 90% and 80%
- Population Fragmented Nuclei (%) [3]: 24% and 29%
- Population Healthy Nuclei (%) [3]: 58%
- Population Hoechst High Intensity Objects (%) [3]: 8%
- Population Membrane Permeable-Phenotype (%) [3]: 21% and 7%
- Population Mitochondria Different-Phenotype (%) [3]: 3%
- Population Mitotic Cells (%) [3]: 9% and 20%
- Population Normal (%) [3]: 91%
- Population Pyknosed Nuclei (%) [3]: 17% and 12%
- Total Cell Count [3]: 208 and 174
- Population Apoptotic (%) [4]: 42% and 33%
- Population Fragmented Nuclei (%) [4]: 42% and 66%
- Population Healthy Nuclei (%) [4]: 47% and 25%
- Population Hoechst High Intensity Objects (%) [4]: 24% and 47%
- Population Membrane Permeable-Phenotype (%) [4]: 12% and 0%
- Population Mitochondria Different-Phenotype (%) [4]: 18% and 50%
- Population Mitotic Cells (%) [4]: 57% and 66%
- Population Normal (%) [4]: 75% and 52%
- Population Pyknosed Nuclei (%) [4]: 10% and 7%
- Population Tubulin-Different-Phenotype (%) [4]: 54% and 40%
- Total Cell Count [4]: 93 and 74
- Population Apoptotic (%) [5]: 66% and 85%
- Population Fragmented Nuclei (%) [5]: 23% and 35%
- Population Healthy Nuclei (%) [5]: 59% and 48%
- Population Hoechst High Intensity Objects (%) [5]: 18% and 11%
- Population Mitochondria Different-Phenotype (%) [5]: 3% and 7%
- Population Mitotic Cells (%) [5]: 33% and 14%
- Population Normal (%) [5]: 81% and 88%
- Population Pyknosed Nuclei (%) [5]: 16% and 15%
- Total Cell Count [5]: 205 and 241
- Population Fragmented Nuclei (%) [6]: 55% and 61%
- Population Healthy Nuclei (%) [6]: 39% and 19%
- Population Hoechst High Intensity Objects (%) [6]: 30% and 29%
- Population Mitochondria Different-Phenotype (%) [6]: 5% and 0%
- Population Mitotic Cells (%) [6]: 100% and 40%
- Population Normal (%) [6]: 69% and 70%
- Total Cell Count [6]: 62 and 74
- Population Apoptotic (%) [7]: 80% and 73%
- Population Fragmented Nuclei (%) [7]: 33% and 25%
- Population Healthy Nuclei (%) [7]: 45% and 64%
- Population Hoechst High Intensity Objects (%) [7]: 10% and 15%
- Population Membrane Permeable-Phenotype (%) [7]: 21% and 10%
- Population Mitotic Cells (%) [7]: 20% and 26%
- Population Normal (%) [7]: 89% and 84%
- Population Pyknosed Nuclei (%) [7]: 21% and 9%
- Total Cell Count [7]: 210 and 186
- Population Apoptotic (%) [8]: 75% and 50%
- Population Fragmented Nuclei (%) [8]: 49% and 57%
- Population Healthy Nuclei (%) [8]: 44% and 37%
- Population Hoechst High Intensity Objects (%) [8]: 27% and 35%
- Population Membrane Permeable-Phenotype (%) [8]: 14% and 0%
- Population Mitochondria Different-Phenotype (%) [8]: 10% and 13%
- Population Mitotic Cells (%) [8]: 25% and 50%
- Population Normal (%) [8]: 72% and 64%
- Population Pyknosed Nuclei (%) [8]: 6% and 5%
- Population Tubulin-Different-Phenotype (%) [8]: 46% and 26%
- Total Cell Count [8]: 87 and 62

From ChEMBL document CHEMBL4689842, “EUbOPEN Chemogenomics Library wave 1” (2021)
